The record followed here is ChEMBL document CHEMBL1629459, “Microarray and molecular analyses of the azole resistance mechanism in Candida glabrata oropharyngeal isolates” (2010).

Converted amounts (≈) assume the structure as drawn.

Common to all, as to type: functional
Assay [1] concerns Nakaseomyces glabratus. The assay can be described thus: Antifungal activity against Candida glabrata isolate Cg11S. Summed up:
(§1)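 Fluconazole susceptibility by modified CLSI (NCCLS) broth microdilution. Medium was buffered RPMI with 2% glucose added. Inoculum was 250 cells per well, incubated at 37°C for 48 h. MIC was read as the concentration giving 80% growth reduction (MIC80). Clinical oropharyngeal isolates were cultured on YPD or on minimal medium (yeast nitrogen base plus 2% glucose).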

Assay [2] deals with Nakaseomyces glabratus. The assay can be described thus: Antifungal activity against Candida glabrata isolate Cg3S. Summed up:
as §1

For assay [3], the system named is Nakaseomyces glabratus. The assay can be described thus: Antifungal activity against Candida glabrata isolate Cg6R with CgPDR1 G943S mutant. In short, it runs like this: as §1
Assay [4] deals with Nakaseomyces glabratus. The assay can be described thus: Antifungal activity against Candida glabrata isolate Cg21S. Summed up: as §1
Assay [5] has as its system Nakaseomyces glabratus. The assay can be described thus: Antifungal activity against Candida glabrata isolate Cg5S. In short, it runs like this:
as §1

Assay [6] has as its system Nakaseomyces glabratus. The assay can be described thus: Antifungal activity against Candida glabrata isolate Cg1S. Summed up: as §1
In assay [7] the test system is Nakaseomyces glabratus. The assay can be described thus: Antifungal activity against Candida glabrata isolate Cg4R with CgPDR1 S391L mutant. Summed up:
as §1

Assay [8] concerns Nakaseomyces glabratus. Kind of assay: Antifungal activity against Candida glabrata isolate Cg18R with CgPDR1 L344S mutant. Summed up: as §1
Assay [9] relates to Nakaseomyces glabratus. Kind of assay: Antifungal activity against Candida glabrata isolate Cg8R with CgPDR1 W297S. Summed up: as §1
Assay [10] relates to Nakaseomyces glabratus. The assay can be described thus: Antifungal activity against Candida glabrata isolate Cg12R with CgPDR1 G348A mutant. Summed up:
as §1

Assay [11] deals with Nakaseomyces glabratus. The assay can be described thus: Antifungal activity against Candida glabrata isolate Cg16R with CgPDR1 R772I mutant. Summed up: as §1
In assay [12] the test system is Nakaseomyces glabratus. The assay can be described thus: Antifungal activity against Candida glabrata isolate Cg13S. Summed up: as §1
In assay [13] the test system is Nakaseomyces glabratus. Kind of assay: Antifungal activity against Candida glabrata isolate Cg14R with CgPDR1 N764I mutant. In short, it runs like this:
as §1

Assay [14] deals with Nakaseomyces glabratus. The assay can be described thus: Antifungal activity against Candida glabrata isolate Cg15S. Summed up:
as §1

For assay [15], the system named is Nakaseomyces glabratus. The assay can be described thus: Antifungal activity against Candida glabrata isolate Cg7S. Summed up:
as §1

In assay [16] the test system is Nakaseomyces glabratus. The assay can be described thus: Antifungal activity against Candida glabrata isolate Cg17S. Summed up:
as §1

Assay [17] concerns Nakaseomyces glabratus. The assay can be described thus: Antifungal activity against Candida glabrata isolate Cg22R with CgPDR1 L280F mutant. In short, it runs like this: as §1
For assay [18], the system named is Nakaseomyces glabratus. The assay can be described thus: Antifungal activity against Candida glabrata isolate Cg2R with CgPDR1 F575L mutant. Summed up: as §1

In general, MIC80 refers to the lowest concentration that inhibits either 80% of growth or 80% of the strains tested, depending on the study. The low end stands for greater potency, the high end for weaker potency. `OC(Cn1cncn1)(Cn1cncn1)c1ccc(F)cc1F` [FLUCONAZOLE]: the MIC80 came out at 32 µg/mL (≈ 104 µM) in assay [1]; 32 µg/mL (≈ 104 µM) in assay [2]; 256 µg/mL (≈ 836 µM) in [3]; 32 µg/mL (≈ 104 µM) in assay [4]; 32 µg/mL (≈ 104 µM) in [5]; 16 µg/mL (≈ 52.2 µM) in assay [6]. The MIC80 in assay [7] is 256 µg/mL (≈ 836 µM); in assay [8], 256 µg/mL (≈ 836 µM); in assay [9], 512 µg/mL (≈ 1670 µM); in assay [10], 256 µg/mL (≈ 836 µM); in [11], 128 µg/mL (≈ 418 µM); in [12], 64 µg/mL (≈ 209 µM). Besides, the MIC80 turned out to be 256 µg/mL (≈ 836 µM) in assay [13]; 16 µg/mL (≈ 52.2 µM) in assay [14]; 32 µg/mL (≈ 104 µM) in assay [15]; 32 µg/mL (≈ 104 µM) in assay [16]; 256 µg/mL (≈ 836 µM) in assay [17]; 128 µg/mL (≈ 418 µM) in assay [18].
